For data set [1], the system named is Kidney. As to the kind of experiment: Biodistribution in Sprague-Dawley rat kidney assessed per gram of tissue at 1 MBq, iv after 0.25 hrs. It counts as ADME, organism-based. The following applies: in vivo. In outline:
(§1)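 Male SD rats aged 8-10 weeks got 1 MBq [18F]tracer by tail vein in 0.1 mL. Groups of n = 4 were killed (CO2, then cervical fracture) at 0.25, 0.5, 1 and 4 h. Organs were weighed and gamma counted against a diluted standard of the injectate. Results are %ID per gram wet tissue, mean with standard deviation.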

Data set [2] concerns Kidney. As to the kind of experiment: Biodistribution in Sprague-Dawley rat kidney assessed per gram of tissue at 1 MBq, iv after 0.5 hrs. Type of data set: ADME, organism-based. The conditions noted are these: in vivo. In outline: as §1
Data set [3] relates to Kidney. As to the kind of experiment: Biodistribution in Sprague-Dawley rat kidney assessed per gram of tissue at 1 MBq, iv after 1 hr. Type of data set: ADME, organism-based. The following applies: in vivo. In outline:
as §1

The subject of data set [4] is Kidney. As to the kind of experiment: Biodistribution in Sprague-Dawley rat kidney assessed per gram of tissue at 1 MBq, iv after 4 hrs. Type of data set: ADME, organism-based. The conditions noted are these: in vivo. Put shortly: as §1
Data set [5] concerns Heart. As to the kind of experiment: Biodistribution in Sprague-Dawley rat heart assessed per gram of tissue at 1 MBq, iv after 0.25 hrs. It counts as ADME, organism-based. The following applies: in vivo. Put shortly:
as §1

Data set [6] relates to Heart. As to the kind of experiment: Biodistribution in Sprague-Dawley rat heart assessed per gram of tissue at 1 MBq, iv after 0.5 hrs. The following applies: in vivo. It counts as ADME, organism-based. Put shortly:
as §1

In data set [7] the test system is Heart. As to the kind of experiment: Biodistribution in Sprague-Dawley rat heart assessed per gram of tissue at 1 MBq, iv after 1 hr. It counts as ADME, organism-based. The following applies: in vivo. Put shortly:
as §1

Data set [8] concerns Heart. As to the kind of experiment: Biodistribution in Sprague-Dawley rat heart assessed per gram of tissue at 1 MBq, iv after 4 hrs. Type of data set: ADME, organism-based. The conditions noted are these: in vivo. Put shortly:
as §1

For data set [9], the system named is Lung. As to the kind of experiment: Biodistribution in Sprague-Dawley rat lungs assessed per gram of tissue at 1 MBq, iv after 0.25 hrs. It counts as ADME, organism-based. The conditions noted are these: in vivo. Put shortly:
as §1

For data set [10], the system named is Lung. As to the kind of experiment: Biodistribution in Sprague-Dawley rat lungs assessed per gram of tissue at 1 MBq, iv after 0.5 hrs. The following applies: in vivo. Type of data set: ADME, organism-based. In outline:
as §1

Data set [11] relates to Lung. As to the kind of experiment: Biodistribution in Sprague-Dawley rat lungs assessed per gram of tissue at 1 MBq, iv after 1 hr. It counts as ADME, organism-based. The following applies: in vivo. In outline: as §1
Data set [12] relates to Lung. As to the kind of experiment: Biodistribution in Sprague-Dawley rat lungs assessed per gram of tissue at 1 MBq, iv after 4 hrs. The following applies: in vivo. Type of data set: ADME, organism-based. In outline:
as §1

The test system of data set [13] is Spleen. As to the kind of experiment: Biodistribution in Sprague-Dawley rat spleen assessed per gram of tissue at 1 MBq, iv after 0.25 hrs. Type of data set: ADME, organism-based. The following applies: in vivo. In outline: as §1
For data set [14], the system named is Spleen. As to the kind of experiment: Biodistribution in Sprague-Dawley rat spleen assessed per gram of tissue at 1 MBq, iv after 0.5 hrs. Type of data set: ADME, organism-based. The conditions noted are these: in vivo. Put shortly:
as §1

Data set [15] concerns Spleen. As to the kind of experiment: Biodistribution in Sprague-Dawley rat spleen assessed per gram of tissue at 1 MBq, iv after 1 hr. It counts as ADME, organism-based. The following applies: in vivo. In outline: as §1
The subject of data set [16] is Spleen. As to the kind of experiment: Biodistribution in Sprague-Dawley rat spleen assessed per gram of tissue at 1 MBq, iv after 4 hrs. It counts as ADME, organism-based. The conditions noted are these: in vivo. Put shortly:
as §1

The subject of data set [17] is Liver. As to the kind of experiment: Biodistribution in Sprague-Dawley rat liver assessed per gram of tissue at 1 MBq, iv after 0.25 hrs. Type of data set: ADME, organism-based. The following applies: in vivo. Put shortly: as §1
Data set [18] has as its system Liver. As to the kind of experiment: Biodistribution in Sprague-Dawley rat liver assessed per gram of tissue at 1 MBq, iv after 0.5 hrs. Type of data set: ADME, organism-based. The following applies: in vivo. In outline:
as §1

For data set [19], the system named is Liver. As to the kind of experiment: Biodistribution in Sprague-Dawley rat liver assessed per gram of tissue at 1 MBq, iv after 1 hr. The following applies: in vivo. It counts as ADME, organism-based. In outline: as §1
In data set [20] the test system is Liver. As to the kind of experiment: Biodistribution in Sprague-Dawley rat liver assessed per gram of tissue at 1 MBq, iv after 4 hrs. It counts as ADME, organism-based. The following applies: in vivo. In outline: as §1
Data set [21] concerns Adrenal. As to the kind of experiment: Biodistribution in Sprague-Dawley rat adrenals assessed per gram of tissue at 1 MBq, iv after 0.25 hrs. Type of data set: ADME, organism-based, Adrenal tissue. The conditions noted are these: in vivo. In outline:
as §1

For data set [22], the system named is Adrenal. As to the kind of experiment: Biodistribution in Sprague-Dawley rat adrenals assessed per gram of tissue at 1 MBq, iv after 0.5 hrs. Type of data set: ADME, organism-based, Adrenal tissue. The conditions noted are these: in vivo. Put shortly: as §1
Data set [23] has as its system Adrenal. As to the kind of experiment: Biodistribution in Sprague-Dawley rat adrenals assessed per gram of tissue at 1 MBq, iv after 1 hr. It counts as ADME, organism-based, Adrenal tissue. The conditions noted are these: in vivo. In outline:
as §1

Data set [24] deals with Adrenal. As to the kind of experiment: Biodistribution in Sprague-Dawley rat adrenals assessed per gram of tissue at 1 MBq, iv after 4 hrs. It counts as ADME, organism-based, Adrenal tissue. The following applies: in vivo. In outline:
as §1

Data set [25] can be described thus: Biodistribution in Sprague-Dawley rat testis assessed per gram of tissue at 1 MBq, iv after 0.25 hrs. Type of data set: ADME, organism-based. The conditions noted are these: in vivo. In outline:
as §1

Data set [26] in a line: Biodistribution in Sprague-Dawley rat testis assessed per gram of tissue at 1 MBq, iv after 0.5 hrs. It counts as ADME, organism-based. The conditions noted are these: in vivo. Put shortly: as §1
Data set [27] in a line: Biodistribution in Sprague-Dawley rat testis assessed per gram of tissue at 1 MBq, iv after 1 hr. The following applies: in vivo. It counts as ADME, organism-based. Put shortly:
as §1

Data set [28] can be described thus: Biodistribution in Sprague-Dawley rat testis assessed per gram of tissue at 1 MBq, iv after 4 hrs. Type of data set: ADME, organism-based. The following applies: in vivo. Put shortly:
as §1

Data set [29] deals with Blood. As to the kind of experiment: Biodistribution in Sprague-Dawley rat blood at 1 MBq, iv after 0.25 hrs. It counts as ADME, organism-based. The following applies: in vivo. Put shortly: as §1
The subject of data set [30] is Blood. As to the kind of experiment: Biodistribution in Sprague-Dawley rat blood at 1 MBq, iv after 4 hrs. The conditions noted are these: in vivo. It counts as ADME, organism-based. In outline: as §1
For data set [31], the system named is Femur. As to the kind of experiment: Biodistribution in Sprague-Dawley rat femur at 1 MBq, iv after 0.25 hrs. It counts as ADME, organism-based. The conditions noted are these: in vivo. In outline:
as §1

In data set [32] the test system is Femur. As to the kind of experiment: Biodistribution in Sprague-Dawley rat femur at 1 MBq, iv after 4 hrs. Type of data set: ADME, organism-based. The following applies: in vivo. In outline: as §1
A short description of data set [33]: Metabolic stability in Sprague-Dawley rat plasma assessed as drug remaining at 30 MBq after 0.25 hrs by Radio-HPLC analysis. It counts as ADME, cell-free. The conditions noted are these: read-out: Stability. Put shortly:
(§2)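 Rats received 30 MBq tracer and were sampled at 0.25, 0.5, 1 and 4 h. Plasma was diluted with water containing unlabeled carrier and KF and injected directly. Frontal cortex or olfactory bulb was sonicated in acetonitrile/water 1:1 with carrier and KF, centrifuged, and the supernatant diluted. Radio-HPLC used a precolumn switched to C18 with a CH3CN/0.05 M sodium acetate pH 5.5 gradient. Result is % parent remaining.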

A short description of data set [34]: Metabolic stability in Sprague-Dawley rat frontal cortex assessed as drug remaining at 30 MBq after 0.25 hrs by Radio-HPLC analysis. The conditions noted are these: read-out: Stability. Type of data set: ADME, tissue-based. In outline:
as §2

Data set [35] is described as follows: Metabolic stability in Sprague-Dawley rat frontal cortex assessed as drug remaining at 30 MBq after 4 hrs by Radio-HPLC analysis. Type of data set: ADME, tissue-based. The conditions noted are these: read-out: Stability. Put shortly: as §2
The nature of data set [36]: Lipophilicity, log p at pH 7.5. The following applies: buffer. Type of data set: physicochemical. Put shortly:
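RP-HPLC on a C18 column with methanol/0.1 M phosphate buffer pH 7.5 (60/40) at 1 mL/min. Samples were dissolved in methanol. log P7.5 was estimated by comparing retention time with that of reference compounds of known log P.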

The target of data set [37] is T1, Translocator protein (Rattus norvegicus, UniProt P16257). As to the kind of experiment: Displacement of [3H]PK11195 from peripheral benzodiazepine receptor in rat kidney membrane. Type of data set: cell membranes.
T1 sequence (P16257 whole entry, looked up): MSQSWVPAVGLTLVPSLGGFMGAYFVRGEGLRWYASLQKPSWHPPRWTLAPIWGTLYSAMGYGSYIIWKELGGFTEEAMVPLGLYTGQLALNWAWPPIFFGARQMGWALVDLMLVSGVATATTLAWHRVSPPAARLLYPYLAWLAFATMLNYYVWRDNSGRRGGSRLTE
In data set [38] the target is T1, Translocator protein. As to the kind of experiment: Displacement of [3H]Ro 5-4864 from peripheral benzodiazepine receptor in rat kidney membrane. It counts as cell membranes.
Data set [39] in a line: Displacement of [3H]flumazenil from central benzodiazepine receptor in rat brain cortex membrane. It counts as cell membranes. Put shortly:
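Rat brain cortex membranes (100-150 µg protein) were incubated in triplicate at 25 °C for 45 min with [3H]flumazenil (2 nM) and 7 ligand concentrations (10^-10 to 10^-5 M). Nonspecific binding was set with flumazenil 20 µM. Assays were filtered, washed with ice-cold Tris/HCl pH 7.4 and counted. Ki was derived from IC50 by Cheng-Prusoff.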
In general terms: Displacement assays read how much labelled ligand stays bound in the presence of the test substance.

Structures are written as SMILES.

`CCN(CC)C(=O)Cc1c(-c2ccc(OCCC[18F])cc2)nc2ccc(Cl)cn12`: the Drug uptake with Kidney [1] stood at 4.3 %ID; in the data set on Kidney [2] it was 5 %ID; in the data set with Kidney [3], 3.7 %ID; with Kidney [4] it was 1.8 %ID; in the data set on Heart [5], 7.8 %ID; in the data set on Heart [6], 8.3 %ID. The Drug uptake with Heart [7] was determined as 6.4 %ID; with Heart [8], 2.9 %ID; in the data set with Lung [9] it was 12.3 %ID; with Lung [10], 7.7 %ID; with Lung [11], 4.1 %ID; with Lung [12], 2.2 %ID. Also, the Drug uptake in the data set with Spleen [13] was determined as 5.5 %ID; in the data set on Spleen [14], 6 %ID; with Spleen [15] it was 4.5 %ID; in the data set on Spleen [16] it was 2.5 %ID; with Liver [17], 1.08 %ID; with Liver [18], 0.79 %ID. The Drug uptake is recorded as 0.61 %ID with Liver [19]; 0.3 %ID in the data set on Liver [20]; 8.5 %ID with Adrenal [21]; 11.8 %ID with Adrenal [22]; 9.6 %ID with Adrenal [23]; 11.4 %ID with Adrenal [24]. Also, the Drug uptake in [25] is reported as 0.33 %ID; in [26] it was 0.43 %ID; in data set [27], 0.41 %ID; in data set [28] it was 0.53 %ID; in the data set on Blood [29], 0.3 % ID/g; in the data set with Blood [30], 0.1 % ID/g. For the same compound, the results for the Drug uptake with Femur [31] and with Femur [32] were 0.6 % ID/g and 2.2 % ID/g, respectively. Further, the values for the remaining at 0.25 h in data set [33] and in [34] were 10% and 55%, respectively. In addition, in [35], the remaining at 4 h turned out to be 30%.

The compound `CCN(CC)C(=O)Cc1c(-c2ccc(OCCCF)cc2)nc2ccc(Cl)cn12` returned a logD in [36] of 3.2. Further, the Ki on Translocator protein [37] worked out at 3.7 nM; on Translocator protein [38] it was 4.2 nM; in [39], 800 nM.

Turning to `CCN(CC)C(=O)Cc1c(-c2ccc(OCCF)cc2)nc2ccc(Cl)cn12`, the log distribution coefficient (logD) in [36] came out at 2.7. Also, the inhibition constant Ki was 5.8 nM at Translocator protein [37], 3.3 nM on Translocator protein [38] and 790 nM in [39].

Consider `CCN(CC)C(=O)Cc1c(-c2ccc(OCCCF)cc2)nn2c(C)cc(C)nc12`, for which the pH-dependent lipophilicity (logD) in data set [36] came out at 3.2. This compound came in with an inhibition constant Ki in data set [39] of over 5000 nM.

The term logD denotes lipophilicity at a set pH, counting ionised and neutral species. Lower therefore signals lower lipophilicity. Broadly, the Ki is a measure of affinity in units of concentration, obtained from inhibition or displacement.
